From ChEMBL document CHEMBL4673249, “Anticancer Effects of Honokiol via Mitochondrial Dysfunction Are Strongly Enhanced by the Mitochondria-Targeting Carrier Berberine” (J Med Chem, 2020) come the findings set out here.

Activity calls are given as the source filed them. The calls are words filed in the database; no cut-off is given here.

For data set [1], the system named is HepG2. The experiment in a line: Antiproliferative activity against human HepG2 cells assessed as reduction in cell viability after 48 hrs by MTT assay. The class given is functional, cell-based. The settings on record: HepG2, 48 h. In a few lines: (§1)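 Cell lines grown at 37 °C in 5% CO2: A2780, A549, HL7702 and PC3 in RPMI 1640; HT29 in McCoy's 5A; HepG2 and PANC-1 in DMEM; all media with 10% FBS and penicillin/streptomycin. Cells seeded and left overnight, then exposed to compound for 48 h. MTT (5 mg/mL solution) added for 4 h at 37 °C, formazan dissolved in DMSO, absorbance read at 570 nm. IC50 taken from viability; run in triplicate.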
For orientation: Formazan colour is commonly taken as a measure of viable cells.

In data set [2] the test system is HepG2. The experiment in a line: Synergistic antiproliferative activity against human HepG2 cells assessed as combination index after 48 hrs in presence BBR by MTT assay. The class given is functional.
For data set [3], the system named is HepG2. The experiment in a line: Synergistic antiproliferative activity against human HepG2 cells assessed as combination index after 48 hrs in presence HN by MTT assay. The class given is functional.
For data set [4], the system named is HepG2. Put plainly: Induction of morphological changes in human HepG2 cells assessed as accumulation of cytoplasmic vacuoles at 40 uM after 24 hrs by optical microscopic method. The class given is functional, cell-based.
Data set [5] relates to A549. Put plainly: Antiproliferative activity against human A549 cells assessed as reduction in cell viability after 48 hrs by MTT assay. The class given is functional, cell-based. The settings on record: A549, 48 h. The method, boiled down: as §1
Data set [6] deals with A2780. Put plainly: Antiproliferative activity against human A2780 cells assessed as reduction in cell viability after 48 hrs by MTT assay. Particulars: A2780, 48 h. The class given is functional, cell-based. The method, boiled down:
as §1

Data set [7] relates to HT-29. Put plainly: Antiproliferative activity against human HT29 cells assessed as reduction in cell viability after 48 hrs by MTT assay. The class given is functional, cell-based. Particulars: HT-29, 48 h. The method, boiled down:
as §1

The subject of data set [8] is PANC-1. Put plainly: Antiproliferative activity against human PANC1 cells assessed as reduction in cell viability after 48 hrs by MTT assay. The class given is functional, cell-based. The settings on record: PANC-1, 48 h. The method, boiled down:
as §1

In data set [9] the test system is PC-3. The experiment in a line: Antiproliferative activity against human PC-3 cells assessed as reduction in cell viability after 48 hrs by MTT assay. Particulars: PC-3, 48 h. The class given is functional, cell-based. The method, boiled down: as §1
Data set [10] deals with L02. Put plainly: Antiproliferative activity against human L02 cells assessed as reduction in cell viability after 48 hrs by MTT assay. The class given is cell-based. The settings on record: L02, 48 h. In a few lines: as §1
For data set [11], the system named is HepG2. The experiment in a line: Induction of morphological changes in human HepG2 cells assessed as accumulation of cytoplasmic vacuoles at 4 uM after 24 hrs by optical microscopic method. The class given is functional, cell-based. In a few lines: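 Cells grown at 37 °C, 5% CO2 in media with 10% FBS and penicillin/streptomycin, then treated with compound. Cytoplasmic vacuoles judged by optical microscopy. Time course at 4 μM, or 10 h exposure across increasing concentrations.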

A short description of data set [12]: Drug uptake in human HepG2 cells mitochondria at 5 uM after 12 hrs by HPLC analysis. The class given is ADME. Particulars: hepg2, 12 h. The method, boiled down: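 HepG2 cells given 5 μM for 12 h, then homogenized in mitochondrial extraction reagent. Spun at 600 g, 4 °C, 10 min; supernatant spun again at 11000 g, 4 °C, 10 min, and the pellet taken as mitochondria. Drug content by HPLC on a C18 column with methanol–0.1% acetic acid (80:20), detection at 265 nm. Run thrice.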

The subject of data set [13] is HepG2. Put plainly: Induction of morphological changes in human HepG2 cells assessed as accumulation of cytoplasmic vacuoles >30 uM after 24 hrs by optical microscopic method. Particulars: dose microM >30, time 24.0 hrs. The class given is functional, cell-based.
Data set [14] deals with HepG2. The experiment in a line: Synergistic antiproliferative activity against human HepG2 cells assessed as combination index at 20 to 80 uM after 48 hrs in presence of 10 to 40 uM HN by MTT assay. The class given is functional. The settings on record: dose 20-80 µM.

For `C=CCc1ccc(O)c(-c2ccc(OCCCCC)c(CC=C)c2)c1`, in data set [1], the IC50 (commonly the concentration that gives 50% inhibition) was found to be 19.2 µM. Further, in data set [2], the CI turned out to be 0.79.

Turning to `CCCCCc1c2[n+](cc3c(OC)c(OC)ccc13)CCc1cc3c(cc1-2)OCO3.[I-]`, the IC50 in [1] is 29.3 µM. In [3], the CI is reported as 0.79. For the same molecule, the result in [4] was Active.

As for `C=CCc1ccc(O)c(-c2ccc(OC)c(CC=C)c2)c1` [METHYLHONOKIOL], the IC50 in [5] was 22 µM; in [6] it was 14.7 µM; in data set [1], 17.5 µM; in [7], 21.1 µM; in data set [8], 16.7 µM; in data set [9], 17.9 µM. Further, the IC50 in data set [10] was 23.9 µM.

As to `C=CCc1ccc(OCCCCCc2c3[n+](cc4c(OC)c(OC)ccc24)CCc2cc4c(cc2-3)OCO4)c(-c2ccc(O)c(CC=C)c2)c1`, the IC50 in data set [5] is 2.9 µM; in [6], 1.59 µM; in data set [1], 2.32 µM; in data set [7], > 5 µM; in [8], 3.24 µM; in data set [9], 1.59 µM. The IC50 in data set [10] came out at 3.04 µM. Besides, the result in [11] was Active.

Regarding `C=CCc1ccc(OC)c(-c2ccc(OCCCCCc3c4[n+](cc5c(OC)c(OC)ccc35)CCc3cc5c(cc3-4)OCO5)c(CC=C)c2)c1`, the IC50 in data set [5] turned out to be 1.33 µM; in [6], 1.17 µM; in [1], 1.05 µM; in data set [7], 1.64 µM; in data set [8] it was 1.73 µM; in [9] it was 0.99 µM. In data set [10], the IC50 amounted to 3.43 µM. Moreover, the result in data set [11] was Active.

Take `COc1cccc2c1C(=O)c1c(O)c3c(c(O)c1C2=O)C[C@@](O)(C(=O)CO)C[C@@H]3O[C@H]1C[C@H](N)[C@H](O)[C@H](C)O1` [DOXORUBICIN]: the IC50 in data set [5] worked out at 3.08 µM; in data set [6] it was 0.71 µM; in [1] it was 0.67 µM; in [7] it was 5.92 µM; in [8] it was 1.73 µM; in [9], 0.93 µM. For the same molecule, the IC50 in data set [10] stood at 2.24 µM.

Consider `C=CCc1ccc(OCCCc2c3[n+](cc4c(OC)c(OC)ccc24)CCc2cc4c(cc2-3)OCO4)c(-c2ccc(O)c(CC=C)c2)c1`, for which the IC50 was > 5 µM in data set [5]; 3.03 µM in data set [6]; 3.71 µM in [1]; > 5 µM in [7]; > 5 µM in data set [8]; 2.26 µM in data set [9]. The IC50 in data set [10] came out at 5.21 µM. Also, in data set [11], the outcome was Active.

Take `C=CCc1ccc(OCCC)c(-c2ccc(O)c(CC=C)c2)c1`: the IC50 in data set [5] came to 14.7 µM; in [6], 14.7 µM; in data set [1], 15.5 µM; in [7], 26.4 µM; in [8], 15.9 µM; in [9], 17 µM. For the same molecule, the IC50 in [10] worked out at 22.4 µM.

Consider `C=CCc1ccc(OCCCCCc2c3[n+](cc4c(OC)c(OC)ccc24)CCc2cc4c(cc2-3)OCO4)c(-c2ccc(OC)c(CC=C)c2)c1`, for which the IC50 stood at 1.71 µM in [5]; 1.36 µM in [6]; 1.04 µM in [1]; 1.56 µM in data set [7]; 2.96 µM in [8]; 1.12 µM in [9]. Moreover, in [10], the IC50 worked out at 2.97 µM. In addition, the result in data set [11] was Active.

For `C=CCc1ccc(OC)c(-c2ccc(O)c(CC=C)c2)c1`, the IC50 in data set [5] is > 30 µM; in data set [6] it was 24.7 µM; in [1] it was 29.7 µM; in data set [7], 35.4 µM; in [8] it was 16.4 µM; in data set [9], 24.8 µM. The IC50 in [10] amounted to 35.3 µM.

Turning to `C=CCc1ccc(O)c(-c2ccc(OCCC)c(CC=C)c2)c1`, the IC50 in data set [5] is 21 µM; in data set [6] it was 14.7 µM; in data set [1], 19.1 µM; in data set [7] it was 26.5 µM; in [8], 17.8 µM; in [9] it was 21.1 µM. In addition, in data set [10], the IC50 amounted to 27.8 µM.

As for `C=CCc1ccc(O)c(-c2ccc(O)c(CC=C)c2)c1` [HONOKIOL], the IC50 in [5] was determined as 38 µM; in data set [6] it was 31.6 µM; in [1], 23.9 µM; in data set [7], 31.6 µM; in data set [8], 31.2 µM; in data set [9], 29 µM. The IC50 in data set [10] worked out at 25.5 µM. The Drug uptake in data set [12] was found to be 17.8 µM. Further, in data set [13], the result was Active.

Turning to `COc1ccc2cc3[n+](cc2c1OC)CCc1cc2c(cc1-3)OCO2.[Cl-]` [BERBERINE CHLORIDE], the IC50 is > 50 µM in data set [5]; > 50 µM in data set [6]; > 50 µM in [1]; > 50 µM in data set [7]; > 50 µM in data set [8]; 31.7 µM in data set [9]. Besides, the IC50 in data set [10] was > 50 µM. Further, in data set [14], the CI is listed as >1. In data set [4], the result was inactive.

`C=CCc1ccc(O)c(-c2ccc(OCCCCCCCCc3c4[n+](cc5c(OC)c(OC)ccc35)CCc3cc5c(cc3-4)OCO5)c(CC=C)c2)c1`: the IC50 in data set [5] was found to be 1.84 µM; in data set [6], 1.52 µM; in data set [1], 0.77 µM; in [7] it was 2.89 µM; in data set [8], 2.09 µM; in [9], 1.74 µM. The IC50 in data set [10] is 4.82 µM. Besides, the outcome in [11] was Active.

As for `C=CCc1ccc(O)c(-c2ccc(OCCCc3c4[n+](cc5c(OC)c(OC)ccc35)CCc3cc5c(cc3-4)OCO5)c(CC=C)c2)c1`, the IC50 in [5] is 3.25 µM; in [6], 1.56 µM; in data set [1] it was 2.19 µM; in [7] it was > 5 µM; in data set [8], 6.02 µM; in data set [9], 1.17 µM. Further, the IC50 in data set [10] was determined as 3.56 µM. For the same molecule, the outcome in [11] was Active.

As to `C=CCc1ccc(OCCC)c(-c2ccc(OCCCCCc3c4[n+](cc5c(OC)c(OC)ccc35)CCc3cc5c(cc3-4)OCO5)c(CC=C)c2)c1`, the IC50 came out at 1.25 µM in data set [5]; 1.41 µM in [6]; 0.95 µM in data set [1]; 1.95 µM in data set [7]; 1.69 µM in data set [8]; 1.22 µM in [9]. In addition, the IC50 in data set [10] was found to be 3.05 µM. For the same molecule, the outcome in [11] was Active.

For `C=CCc1ccc(OCCCCCc2c3[n+](cc4c(OC)c(OC)ccc24)CCc2cc4c(cc2-3)OCO4)c(-c2ccc(OCCC)c(CC=C)c2)c1`, the IC50 was determined as 1.66 µM in data set [5]; 1.68 µM in data set [6]; 0.92 µM in data set [1]; 2.39 µM in data set [7]; 2.56 µM in data set [8]; 1.43 µM in data set [9]. For the same molecule, in data set [10], the IC50 is 3.62 µM. Moreover, in data set [11], the outcome was Active.

Consider `C=CCc1ccc(OCCCCCCCCc2c3[n+](cc4c(OC)c(OC)ccc24)CCc2cc4c(cc2-3)OCO4)c(-c2ccc(O)c(CC=C)c2)c1`, for which the IC50 in data set [5] came out at 2.09 µM; in [6], 1.97 µM; in data set [1], 1.27 µM; in data set [7], 2.54 µM; in data set [8], 2.48 µM; in data set [9] it was 2 µM. Also, in data set [10], the IC50 is 5.77 µM. In addition, the result in [11] was Active.
